Series [1] can be described thus: Antioxidant activity assessed as vitamin-c equivalents of ferric ion reducing activity by measuring Fe2+ levels using Fe3+-TPTZ by FRAP assay. Type of series: functional. An outline of the steps:
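Ferric-TPTZ complex reduced to ferrous form, per earlier-described method. Calibration curve from serial dilution of vitamin C standard (100-600 […] as printed). Compound reducing power expressed as vitamin C equivalents, calculated from three independent experiments.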

Series [2] has as its system PC-12. Description: Cytotoxicity against rat PC12 cells assessed as effect on cell viability at 100 uM after 48 hrs by MTT assay. Type of series: cell-based. Particulars: pc-12, 48 h. An outline of the steps: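 Rat PC12 cells at 5×10^5 per well, grown 24 h, then exposed 48 h to compound in DMSO. MTT added for 4 h, formazan dissolved in DMSO, absorbance 490 nm. Viability relative to DMSO-treated controls. Triplicate tests.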

Series [3] has as its system PC-12. In words: Cytoprotective activity against H2O2-induced oxidative damage in rat PC12 cells assessed as cell viability at 100 uM preincubated for 0.5 hrs followed by H2O2 addition measured after 2 hrs by MTT assay relative to control. Type of series: functional. To be noted: read-out: Activity. An outline of the steps: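 PC12 cells in RPMI-1640 with 10% FBS, plated at 5×10^5 per well, 24 h. Compound in DMSO added 0.5 h before 100 µM H2O2, then 2 h injury. MTT for 4 h, formazan dissolved in DMSO, OD 490 nm. Viability normalised to DMSO controls (100%). Mean of three independent experiments.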

Series [4] deals with PC-12. In words: Cytoprotective activity against H2O2-induced oxidative damage in rat PC12 cells assessed as reduction in morphological changes by measuring cell shrinkage at 10 to 100 uM preincubated for 0.5 hrs followed by H2O2 addition measured after 2 hrs. Type of series: functional, cell-based. An outline of the steps: (§1)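 PC12 cells plated 5×10^5 cells/well and grown 24 h, then given test agent (10 and 100 µM) for 0.5 h before 100 µM H2O2 for 2 h. Controls received medium with 0.1% DMSO. Cell shrinkage and blebbing were inspected by microscopy at 200×.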

The subject of series [5] is PC-12. In words: Cytoprotective activity against H2O2-induced oxidative damage in rat PC12 cells assessed as reduction in morphological changes by measuring membrane blebbing at 10 to 100 uM preincubated for 0.5 hrs followed by H2O2 addition measured after 2 hrs. Type of series: functional, cell-based. The essentials:
as §1

Series [6] relates to PC-12. In words: Cytoprotective activity against H2O2-induced apoptosis in rat PC12 cells assessed as live cells at 10 uM preincubated for 0.5 hrs followed by H2O2 addition measured after 2 hrs by Annexin V-FITC/propidium iodide staining based flow cytometry (reference value: 37.3%). Type of series: functional.
The subject of series [7] is PC-12. Description: Cytoprotective activity against H2O2-induced apoptosis in rat PC12 cells assessed as early apoptotic cells at 10 uM preincubated for 0.5 hrs followed by H2O2 addition measured after 2 hrs by Annexin V-FITC/propidium iodide staining based flow cytometry (reference value: 3.2%). Type of series: functional.
The subject of series [8] is PC-12. Description: Cytoprotective activity against H2O2-induced apoptosis in rat PC12 cells assessed as late apoptotic cells at 10 uM preincubated for 0.5 hrs followed by H2O2 addition measured after 2 hrs by Annexin V-FITC/propidium iodide staining based flow cytometry (reference value: 57.5%). Type of series: functional.
The subject of series [9] is PC-12. Description: Cytoprotective activity against H2O2-induced apoptosis in rat PC12 cells assessed as necrotic cells at 10 uM preincubated for 0.5 hrs followed by H2O2 addition measured after 2 hrs by Annexin V-FITC/propidium iodide staining based flow cytometry (reference value: 2%). Type of series: functional.
For series [10], the system named is PC-12. Description: Cytoprotective activity against H2O2-induced apoptosis in rat PC12 cells assessed as live cells at 100 uM preincubated for 0.5 hrs followed by H2O2 addition measured after 2 hrs by Annexin V-FITC/propidium iodide staining based flow cytometry (reference value: 37.3%). Type of series: functional.
For series [11], the system named is PC-12. Description: Cytoprotective activity against H2O2-induced apoptosis in rat PC12 cells assessed as necrotic cells at 100 uM preincubated for 0.5 hrs followed by H2O2 addition measured after 2 hrs by Annexin V-FITC/propidium iodide staining based flow cytometry (reference value: 2%). Type of series: functional.
For series [12], the system named is PC-12. In words: Cytoprotective activity against H2O2-induced apoptosis in rat PC12 cells assessed as apoptotic cells at 100 uM preincubated for 0.5 hrs followed by H2O2 addition measured after 2 hrs by Annexin V-FITC/propidium iodide staining based flow cytometry (reference value: 60.7%). Type of series: functional.
Series [13] concerns PC-12. Description: Cytoprotective activity against H2O2-induced apoptosis in rat PC12 cells assessed as early apoptotic cells at 100 uM preincubated for 0.5 hrs followed by H2O2 addition measured after 2 hrs by Annexin V-FITC/propidium iodide staining based flow cytometry (reference value: 3.2%). Type of series: functional.
Series [14] has as its system PC-12. In words: Cytoprotective activity against H2O2-induced apoptosis in rat PC12 cells assessed as late apoptotic cells at 100 uM preincubated for 0.5 hrs followed by H2O2 addition measured after 2 hrs by Annexin V-FITC/propidium iodide staining based flow cytometry (reference value: 57.5%). Type of series: functional.

The source made the active and inactive calls. The calls are words filed in the database; no cut-off is given here.

In the case of `O=C1c2c(O)cc3oc4cc(O)c(O)cc4c3c2OC1Cc1ccccc1` (centres undefined), in series [1], the Activity was found to be 262 mgequiv/mmol. In the case of `O=C1c2c(cc3oc4cc(O)c(O)cc4c3c2O)OC1Cc1ccc(O)c(O)c1` (centres undefined), the Activity in [1] is 396 mgequiv/mmol; with PC-12 [2] it was “Toxic”.

Regarding `O=C1/C(=C/c2ccc(O)cc2)Oc2cc(O)c(-c3ccc(O)c(O)c3)c(O)c21`, the Activity in series [1] amounted to 241 mgequiv/mmol. Take `O=C1c2c(O)cc(O)c(-c3ccc(O)c(O)c3)c2OC1Cc1ccc(O)c(O)c1` (centres undefined): the Activity in [1] was found to be 376 mgequiv/mmol. Besides, the viability at 100 µM with PC-12 [3] was 100%.

As for `O=C1/C(=C/c2ccc(O)cc2)Oc2c1c(O)cc(O)c2-c1ccc(O)c(O)c1`, in series [1], the Activity was 263 mgequiv/mmol. Still for that read-out and setting: for `O=C1c2c(cc3oc4cc(O)c(O)cc4c3c2O)OC1Cc1ccc(O)cc1` (centres undefined) the value was 253 mgequiv/mmol; for `O=c1cc(-c2ccc(O)cc2)oc2c(-c3ccc(O)c(O)c3)c(O)cc(O)c12`, 271 mgequiv/mmol; for `O=C1/C(=C/c2ccc(O)cc2)Oc2c1c(O)cc1oc3cc(O)c(O)cc3c21`, 270 mgequiv/mmol.

As for `O=c1cc(-c2ccc(O)cc2)oc2cc(O)c(-c3ccc(O)c(O)c3)c(O)c12`, the Activity in [1] was determined as 276 mgequiv/mmol. In the case of `O=C1c2c(O)cc3oc4cc(O)c(O)cc4c3c2OC1Cc1ccc(O)c(O)c1` (centres undefined), the Activity in series [1] is 373 mgequiv/mmol. On the same count and under the same terms, for `O=c1cc(-c2ccc(O)cc2)oc2cc3oc4cc(O)c(O)cc4c3c(O)c12` the value was 116 mgequiv/mmol; for `O=C1/C(=C/c2ccccc2)Oc2cc3oc4cc(O)c(O)cc4c3c(O)c21`, 134 mgequiv/mmol. On to `O=C1/C(=C/c2ccc(O)c(O)c2)Oc2cc(O)c(-c3ccc(O)c(O)c3)c(O)c21`, for which the Activity in series [1] amounted to 372 mgequiv/mmol. The viability at 100 µM with PC-12 [3] turned out to be 100%. Take `O=C1CC(c2ccc(O)cc2)Oc2c1c(O)cc1oc3cc(O)c(O)cc3c21` (racemic): in [1], the Activity was found to be 224 mgequiv/mmol.

Turning to `O=C1/C(=C/c2ccc(O)cc2)Oc2cc3oc4cc(O)c(O)cc4c3c(O)c21`, the Activity in series [1] is 264 mgequiv/mmol.

On to `O=C1/C(=C/c2ccc(O)c(O)c2)Oc2c1c(O)cc(O)c2-c1ccc(O)c(O)c1`, for which the Activity was found to be 318 mgequiv/mmol in series [1]; 93.6% in the series with PC-12 [6]; 2.4% with PC-12 [7]; 3.5% in the series on PC-12 [8]; 0.4% in the series with PC-12 [9]; 95.6% in the series on PC-12 [10]. Besides, the Activity is 0.4% with PC-12 [11] and 4.1% with PC-12 [12]. Besides, the outcome in the series with PC-12 [4] and with PC-12 [5] was Active.

For the compound `O=C1/C(=C/c2ccccc2)Oc2cc(O)c(-c3ccc(O)c(O)c3)c(O)c21`, the Activity in series [1] turned out to be 237 mgequiv/mmol. Same read-out and setting: for `O=C1/C(=C/c2ccccc2)Oc2c1c(O)cc(O)c2-c1ccc(O)c(O)c1` the value was 269 mgequiv/mmol; for `O=c1cc(-c2ccc(O)cc2)oc2c1c(O)cc1oc3cc(O)c(O)cc3c12`, 137 mgequiv/mmol; for `O=C1/C(=C/c2ccc(O)c(O)c2)Oc2cc3oc4cc(O)c(O)cc4c3c(O)c21`, 277 mgequiv/mmol. For `O=C1c2c(cc3oc4cc(O)c(O)cc4c3c2O)OC1Cc1ccccc1` (centres undefined), the Activity in series [1] was determined as 227 mgequiv/mmol. On the same count and under the same terms, the value for `O=C1CC(c2ccc(O)cc2)Oc2cc3oc4cc(O)c(O)cc4c3c(O)c21` (racemic) was 260 mgequiv/mmol; that for `O=C1/C(=C/c2ccccc2)Oc2c1c(O)cc1oc3cc(O)c(O)cc3c21` was 116 mgequiv/mmol; that for `O=C1/C(=C/c2ccc(O)c(O)c2)Oc2c1c(O)cc1oc3cc(O)c(O)cc3c21` was 260 mgequiv/mmol.

Turning to `O=C1c2c(cc(O)c(-c3ccc(O)c(O)c3)c2O)OC1Cc1ccc(O)c(O)c1` (centres undefined), the Activity in [1] stood at 394 mgequiv/mmol.

For the compound `O=C1c2c(O)cc3oc4cc(O)c(O)cc4c3c2OC1Cc1ccc(O)cc1` (centres undefined), the Activity in series [1] was 248 mgequiv/mmol. In the case of `O=C(O)c1cc(O)c(O)c(O)c1` [GALLIC ACID], the Activity was determined as 333 mgequiv/mmol in series [1]; 85.8% in the series on PC-12 [6]; 2.5% in the series with PC-12 [7]; 10% in the series with PC-12 [8]; 1.7% in the series with PC-12 [9]; 96.7% in the series with PC-12 [10]. Besides, the Activity with PC-12 [13] is 0.7%; with PC-12 [14], 2.1%; with PC-12 [11] it was 0.4%. Also, the outcome in the series on PC-12 [4] and in the series with PC-12 [5] was Active.

Values taken from ChEMBL document CHEMBL4118083, “Synthesis and anti-oxidant activity evaluation of (±)-Anastatins A, B and their analogs” (Eur J Med Chem, 2017).
